Columns and labels:
[1] = species: Cavia porcellus; experiment: In vitro functional efficacy determined by maximal contraction of isolated guinea pig gallbladder at 1 uM concentration of compound relative to CCK-8 at 1 uM
Summary of the method: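 Isolated guinea pig gallbladder exposed to test ligand for 30 min at 37 °C. Maximal contraction at a single compound concentration is expressed relative to the CCK-8 contraction, set at 100%. Selective CCK-A antagonist MK-329 was used to check reversal of agonist responses.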

[2] = system: Rattus norvegicus; experiment: In vivo anoretic efficacy in the rat conditioned feeder assay measured as dose that produced half maximal response; type: functional
Summary of the method: (§1)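 Fasted rats in a conditioned-feeder model, dosed intraperitoneally; food intake measured at 30 min versus control animals. %Max is the percentage reduction in intake at 10 µmol/kg (CCK-8 at 0.5 µmol/kg). ED50 is the dose producing 50% of the maximal response seen at 10 µmol/kg.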

[3] = system: Rattus norvegicus; experiment: Percentage maximal response in rats at 10 umol/kg administered intraperitoneally; type: functional; summary of the method: as §1
[4] = species: Cavia porcellus; experiment: Concentration at which 50% of the maximal contraction was observed for % CCK; type: functional
Summary of the method: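 Isolated guinea pig gallbladder strips incubated with test ligand 30 min at 37 °C; contraction read as efficacy relative to CCK-8 (1 µM) = 100%. Single-concentration efficacy taken at 30 µM. Full dose–response curves run for ligands giving >40% of the CCK-8 response; ED50 is the concentration giving 50% of maximal contraction. Agonism checked for reversal by CCK-A antagonist MK-329.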

| Structure (SMILES) | inhibition at 1 µM [1] [%] | ED50 [2] [nmol/kg] | Max [3] [%] | ED50 [4] [nM] |
| --- | --- | --- | --- | --- |
| COc1ccc(N(C(=O)CN2C(=O)C(Cc3n[nH]c4ccccc34)N=C(c3ccccc3)c3ccccc32)C(C)C)cc1 (configuration not stated) | 27 |  |  |  |
| COc1ccc(N(C(=O)CN2C(=O)C(NC(=O)Nc3cccc(C(=O)O)c3)[N+]([O-])=C(C3CCCCC3)c3ccccc32)C(C)C)cc1 (configuration not stated) |  | 80 | 69 | 3 |
| COc1ccc(N(C(=O)CN2C(=O)C(NC(=O)Nc3ccccc3)[N+]([O-])=C(C)c3ccccc32)C(C)C)cc1 (configuration not stated) |  |  |  | 202 |
| COc1ccc(N(C(=O)CN2C(=O)C(NC(=O)Nc3ccccc3)[N+]([O-])=C(C3CCCCC3)c3ccccc32)C(C)C)cc1 (configuration not stated) |  | 25 | 75 | 342 |
| COc1ccc(N(C(=O)CN2C(=O)C(CC(=O)Nc3ccccc3)N=C(c3ccccc3)c3ccccc32)C(C)C)cc1 (configuration not stated) |  |  |  | 1100 |
| COc1ccc(N(C(=O)CN2C(=O)C(NC(=O)Nc3ccccc3)N=C(C)c3ccccc32)C(C)C)cc1 (configuration not stated) |  |  |  | 296 |
| CC(C)N(C(=O)CN1C(=O)C(Cc2c[nH]c3ccccc23)N=C(c2ccccc2)c2ccccc21)c1ccccc1 (configuration not stated) |  |  |  | 41 |
| COc1ccc(N(C(=O)CN2C(=O)C(NC(=O)c3cc4ccccc4[nH]3)[N+]([O-])=C(C3CCCCC3)c3ccccc32)C(C)C)cc1 (configuration not stated) |  |  |  | 131 |
| COc1ccc(N(C(=O)CN2C(=O)C(NC(=O)Nc3ccccc3)N=C(C3CCCCC3)c3ccccc32)C(C)C)cc1 (configuration not stated) |  |  |  | 233 |
| COc1ccc(N(C(=O)CN2C(=O)C(Cc3n[nH]c4ccccc34)[N+]([O-])=C(c3ccccc3)c3ccccc32)C(C)C)cc1 (configuration not stated) |  | 150 | 79 | 13 |
| COc1ccc(N(C(=O)CN2C(=O)C(NC(=O)Nc3cccc(C(=O)O)c3)N=C(c3ccccc3)c3ccccc32)C(C)C)cc1 (configuration not stated) | 27 |  |  |  |

From ChEMBL document CHEMBL1134248, “1,4-Benzodiazepine peripheral cholecystokinin (CCK-A) receptor agonists” (2001)
